The source made the active and inactive calls. The calls are words filed in the database; no cut-off is given here.
Assays:
U-266 [1] = assay: Upregulation of CD1D protein expression in human U-266 cells at 10^-6 M upto 96 hrs by flow cytometric analysis; format: functional, cell-based; settings: dose 1.0 10^-6M
Procedure, shortened: (§1)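 U266 cells were harvested in exponential growth and treated with 10^-6 M ATRA, 10^-6 M GSK343, or both, each diluted from a 1 mM 1000x PBS stock. Vehicle control was 0.01% DMSO. Incubation ran up to 96 hr, then CD1D mRNA was read by RT-PCR or CD1d protein by flow cytometry at set time points.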

U-266 [2] = assay: Upregulation of CD1D mRNA expression in human U-266 cells at 10^-6 M upto 96 hrs by RT-PCR analysis; format: functional, cell-based; settings: dose 1.0 10^-6M; procedure, shortened: as §1
U-266 [3] = assay: Upregulation of CD1D protein expression in human U-266 cells at 10^-6 M upto 96 hrs in presence of GSK343 by flow cytometric analysis; format: functional, cell-based; settings: dose 1.0 10^-6M; procedure, shortened: as §1
CLL cell [4] = assay: Upregulation of CD1D protein expression in human CLL cells at 10^-6 M upto 96 hrs by flow cytometric analysis; format: functional, cell-based; settings: dose 1.0 10^-6M
Procedure, shortened: (§2)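 Primary CLL cells were treated with 10^-6 M ATRA, freshly prepared in DMSO, protected from light and diluted to a 1 mM 1000x stock in PBS. Vehicle control was 0.01% DMSO. Cells were incubated for up to 96 hr, then CD1d was read by RT-PCR for mRNA or flow cytometry for surface protein at set time points.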

U-266 [5] = assay: Upregulation of CD1D mRNA expression in human U-266 cells at 10^-6 M upto 96 hrs in presence of GSK343 by RT-PCR analysis; format: functional, cell-based; settings: dose 1.0 10^-6M; procedure, shortened: as §1
CLL cell [6] = assay: Upregulation of CD1D mRNA expression in human CLL cells at 10^-6 M upto 96 hrs by RT-PCR analysis; format: functional, cell-based; settings: dose 1.0 10^-6M; procedure, shortened: as §2
[7] = Cytotoxicity against human CLL cells assessed as reduction in cell viability at 10^-6 M after 48 to 96 hrs by tryphan blue assay; format: toxicity, cell-based; settings: 1 µM, time 48-96 hrs, dose 1 10^-6M

SMILES | Activity (U-266 [1]) | Activity (U-266 [2]) | Activity (U-266 [3]) | Activity (CLL cell [4]) | Activity (U-266 [5]) | Activity (CLL cell [6]) | Activity [7]
CCCc1cc(C)[nH]c(=O)c1CNC(=O)c1cc(-c2ccnc(N3CCN(C)CC3)c2)cc2c1cnn2C(C)C | inactive | inactive |  |  |  |  | 
CC1=C(/C=C/C(C)=C/C=C/C(C)=C/C(=O)O)C(C)(C)CCC1 [TRETINOIN] |  |  | Active | Active | Active | Active | Non-Toxic

Reference: ChEMBL document CHEMBL5712902, “Enhanced Anti-lymphoma Activity of CAR19-iNKT Cells Underpinned by Dual CD19 and CD1d Targeting” (Cancer Cell, 2018)
